{"source": "ChEMBL document CHEMBL1141756", "about": "“3-Nitropropionic acid (3-NPA), a potent antimycobacterial agent from endophytic fungi: is 3-NPA in some plants produced by endophytes?” (J Nat Prod, 2005)", "key": {"[1]": {"tested_on": "Mycobacterium tuberculosis", "test": "Antimycobacterial activity against Mycobacterium tuberculosis H37Ra by microplate alamar blue assay", "assay_type": "functional", "in_short": "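MABA against M. tuberculosis H37Ra grown in Middlebrook 7H9 broth; MIC read. Isoniazid and kanamycin sulfate run as reference drugs in the same experiment as samples.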"}, "NCI-H187 [2]": {"tested_on": "NCI-H187", "test": "Cytotoxicity against human NCI-H187 cells at 167.9 uM", "assay_type": "functional, cell-based", "in_short": "(§1)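 BC, KB and NCI-H187 cells tested at 167.9 µM using the Skehan colorimetric cytotoxicity method; ellipticine reference.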"}, "BC": {"tested_on": "BC", "test": "Cytotoxicity against human BC cells at 167.9 uM", "assay_type": "functional, cell-based", "in_short": "as §1"}, "KB [3]": {"tested_on": "KB", "test": "Cytotoxicity against human KB cells at 167.9 uM", "assay_type": "functional, cell-based", "in_short": "as §1"}, "Vero [4]": {"tested_on": "Vero", "test": "Cytotoxicity against african green monkey Vero cells at 419.8 uM", "assay_type": "functional, cell-based", "conditions": "Chlorocebus sabaeus", "in_short": "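Vero cells tested at 419.8 µM using the Skehan colorimetric cytotoxicity method; ellipticine reference.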"}, "NCI-H187 [5]": {"tested_on": "NCI-H187", "test": "Cytotoxicity against human NCI-H187 cells", "assay_type": "functional, cell-based", "in_short": "(§2)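 Colorimetric cytotoxicity method (Skehan) on Vero, KB, NCI-H187 (small-cell lung cancer) and BC (breast cancer) cells; IC50 derived; ellipticine as reference compound.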"}, "[6]": {"test": "Cytotoxicity against human BC cells", "assay_type": "functional, cell-based", "in_short": "as §2"}, "KB [7]": {"tested_on": "KB", "test": "Cytotoxicity against human KB cells", "assay_type": "functional, cell-based", "in_short": "as §2"}, "Vero [8]": {"tested_on": "Vero", "test": "Cytotoxicity against african green monkey Vero cells", "assay_type": "functional, cell-based", "conditions": "Chlorocebus sabaeus", "in_short": "as §2"}}, "note": "Counter-ions that a name gives are not always drawn. Activity calls are given as the source filed them. The calls are words filed in the database; no cut-off is given here.", "data": [{"smiles": "NNC(=O)c1ccncc1", "note": "[ISONIAZID]", "values": [{"measurement": "MIC", "setting": "[1]", "value": 0.29, "unit": "µM"}]}, {"smiles": "NC[C@H]1O[C@H](O[C@H]2[C@H](O)[C@@H](O[C@H]3O[C@H](CO)[C@@H](O)[C@H](N)[C@H]3O)[C@H](N)C[C@@H]2N)[C@H](O)[C@@H](O)[C@@H]1O", "note": "[KANAMYCIN SULFATE]", "values": [{"measurement": "MIC", "setting": "[1]", "value": 3.4, "unit": "µM"}]}, {"smiles": "O=C(O)CC[N+](=O)[O-]", "values": [{"measurement": "MIC", "setting": "[1]", "value": 3.3, "unit": "µM"}, {"measurement": "Activity", "setting": "NCI-H187 [2]", "value": "inactive"}, {"measurement": "Activity", "setting": "BC", "value": "inactive"}, {"measurement": "Activity", "setting": "KB [3]", "value": "inactive"}, {"measurement": "Activity", "setting": "Vero [4]", "value": "inactive"}]}, {"smiles": "Cc1c2ccncc2c(C)c2c1[nH]c1ccccc12", "note": "[ELLIPTECINE]", "values": [{"measurement": "IC50", "setting": "NCI-H187 [5]", "value": 800, "unit": "nM"}, {"measurement": "IC50", "setting": "[6]", "value": 800, "unit": "nM"}, {"measurement": "IC50", "setting": "KB [7]", "value": 800, "unit": "nM"}, {"measurement": "IC50", "setting": "Vero [8]", "value": 800, "unit": "nM"}]}]}
